Usually inhibition stands for the share of the control response that was lost under treatment.

Assay [1] has as its target Prothrombin (Homo sapiens, UniProt P00734). In words: Inhibition of human thrombin using Boc-VPR-AMC as substrate at 25 uM preincubated for 15 mins before substrate addition measured up to 10 mins by spectrofluorimetry.
Assay [2] deals with West Nile virus. In words: Inhibition of West Nile virus NS2B-NS3 protease expressed in Escherichia coli BL21 lambda (DE3) using Abz-GLKRGG-3-(NO2)Y as substrate at 50 uM preincubated for 15 mins before substrate addition measured up to 15 mins by spectrofluorimetry. An outline of the steps:
(§1)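 Single-concentration screen against His-tagged NS2B-NS3 protease (Ni²⁺-affinity purified from E. coli). Enzyme was 100 nM for Dengue or 150 nM for West Nile. Inhibitor at 50 µM was preincubated 15 min with enzyme, then internally quenched FRET substrate (final 50 µM) was added. Read at ex 320/em 405 nm for 15 min. Rate taken as RFU/s; % inhibition is the mean of triplicates.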

In assay [3] the test system is Dengue virus. In words: Inhibition of Dengue virus NS2B-NS3 protease expressed in Escherichia coli BL21 lambda (DE3) using Abz-NleKRRS-3-(NO2)Y as substrate at 50 uM preincubated for 15 mins before substrate addition measured up to 15 mins by spectrofluorimetry. An outline of the steps: as §1

Active and inactive are the calls of the source. The rule behind the calls is not given here.

On to `N#CC(Cc1c[nH]c2ccccc12)C(N)=O` (centres undefined), for which the inhibition result in assay [1], in assay [2] and in assay [3] was “inactive” throughout.
Consider `CN1CCN(c2c(F)c(F)c(/C=C(\C#N)C(N)=O)c(F)c2F)CC1`, for which the figures for the inhibition in assay [1], in assay [2] and in assay [3] were 28.5%, 31.9% and 19.2%, respectively.
Consider `C/C(=C(\C#N)C(N)=O)c1ccc(O)cc1`, for which the inhibition result in assay [1] is “inactive”. Besides, the figures for the inhibition in assay [2] and in assay [3] were 22.7% and 13.2%, respectively.
For `C/C(=C\c1ccccc1)CC(C#N)C(N)=O` (centres undefined), in that order: “inactive”, “inactive” and “inactive”.
For `N#C/C(=C\c1ccc(Br)o1)C(=O)NC1CC1`, the values for the inhibition in assay [1], in assay [2] and in assay [3] were 26.9%, 23.9% and 15.6%, respectively.
For `N#C/C(=C\c1ccc(O)cc1)C(=O)NCc1ccccn1`, in that order: 18.9%, 41.8% and 46.6%.
For `C/C(=C(\C#N)C(N)=O)c1ccccc1`, in that order: 9.7%, 18.4% and 9%.
For `CN1CCN(c2ccc(/C=C(\C#N)C(N)=O)cc2)CC1`, in that order: 22%, 40.9% and 32.3%.
As for `N#C/C(=C\c1sccc1Br)C(N)=O`, the inhibition in assay [1] was 10.1%; in assay [2], 19.3%; in assay [3], 18.4%.
For `CN1CCN(C(=O)/C(C#N)=C/c2ccc(O)cc2)CC1`, in that order: 20.8%, 35.1% and 35.4%.
Take `N#C/C(=C\c1ccccc1N1CCOCC1)C(N)=O`: the inhibition in assay [1] was 7.4%; in assay [2] it was 7.7%; in assay [3] it was 10.4%.
For `COc1cc(/C=C(\C#N)C(N)=O)cc(OC)c1OC`, in that order: 17.8%, 19.3% and 15.6%.
For `N#C/C(=C\c1ccc(N2CCOCC2)s1)C(N)=O`, in that order: 38.6%, 29.1% and 23.2%.
On to `N#C/C(=C\c1ccc(F)cc1)C(N)=O`, for which the results for the inhibition in assay [1], in assay [2] and in assay [3] were 7.9%, 16% and 22.5%, respectively.
For `N#C/C(=C\c1ccc(O)cc1)C(=O)NC1CC1`, in that order: 18.8%, 57.3% and 44.7%.
For `CC(=C\c1ccccc1)/C=C(\C#N)C(N)=O`, in that order: 20.5%, 34.6% and 30.2%.
For `CC(C)c1ccc(/C=C(\C#N)C(=O)NC2CC2)cc1`, in that order: 17.9%, 22.2% and 18.2%.
For `N#C/C(=C\c1cccs1)C(N)=O`, the inhibition in assay [1] turned out to be 15.7%; in assay [2] it was 23.9%; in assay [3], 28.4%.
For `COc1cccc(/C=C(\C#N)C(N)=O)c1`, in that order: 9.6%, 12.3% and 16.3%.
For `CN(C)c1ccc(/C=C(\C#N)C(=O)NC2CC2)cc1`, in that order: 23.7%, 33.2% and 22.6%.
For `COc1cc(/C=C(\C#N)C(N)=O)ccc1OCc1ccccc1`, in that order: 16%, “inactive” and “inactive”.
On to `Cc1ccc(/C=C(\C#N)C(N)=O)cc1`, for which the inhibition result in assay [1] is “inactive”. In addition, the inhibition in assay [2] worked out at 22.8%; in assay [3] it was 32.2%.
For `CC(C)c1ccc(/C=C(\C#N)C(=O)NCc2ccccn2)cc1`, in that order: 11.6%, 39.5% and 24.9%.
For the molecule `N#C/C(=C\c1cccnc1)C(N)=O`, the inhibition result in assay [1], in assay [2] and in assay [3] was “inactive” each time.
In assay [1], `CC(C)/C(=C(/C#N)C(N)=O)c1ccccc1` showed an inhibition of 16.7%. Also, the inhibition entry in assay [2] and in assay [3] was “inactive” throughout.
For `COC(=O)[C@H](CO)NC(=O)/C(C#N)=C/c1ccc(OC)cc1`, the figures for the inhibition in assay [1], in assay [2] and in assay [3] were 21.4%, 21.1% and 20.3%, respectively.
For `CC(C)c1ccc(/C=C(\C#N)C(N)=O)cc1`, in that order: 19.4%, 24.6% and 23%.
For `N#C/C(=C\c1ccccc1)C(N)=O`, in that order: 12.5%, 9.3% and 15%.
For `CCC/C(=C(\C#N)C(N)=O)c1ccccc1`, the inhibition in assay [1] was 6.9%; in assay [2], 16%; in assay [3], 7.6%.
`N#C/C(=C\c1ccc(O)c(O)c1)C(N)=O`: the figures for the inhibition in assay [1], in assay [2] and in assay [3] were 18.4%, 28.8% and 34.9%, respectively.
For `COc1ccc(/C=C(\C#N)C(N)=O)cc1OC`, the inhibition is 20% in assay [1], 22% in assay [2] and 19.2% in assay [3].
`N#C/C(=C\c1c[nH]c2ccccc12)C(N)=O`: the results for the inhibition in assay [1], in assay [2] and in assay [3] were 16.4%, 33.4% and 23.7%, respectively.
For `N#C/C(=C\c1ccc(CO)cc1)C(N)=O`, in that order: 8.7%, 21.7% and 22.1%.
For `CCC/C(=C(/C#N)C(N)=O)c1ccccc1`, in that order: 11.1%, 15.3% and 6.7%.
For `CN(C)c1ccc(/C=C/CC(C#N)C(=O)NC2CC2)cc1` (centres undefined), in that order: 6.7%, 37% and 9%.
On to `N#C/C(=C\c1ccc(Cl)cc1Cl)C(N)=O`, for which the results for the inhibition in assay [1], in assay [2] and in assay [3] were 8.5%, 10.7% and 14.7%, respectively.
For `N#C/C(=C\c1ccc(Br)s1)C(=O)NC1CC1`, in that order: 17.9%, 10.5% and “inactive”.
For `CC(C)/C(=C(\C#N)C(N)=O)c1ccccc1`, in that order: 10.1%, 13.8% and “inactive”.
For the molecule `CN(C)c1ccc(/C=C(\C#N)C(=O)O)cc1`, the results for the inhibition in assay [1], in assay [2] and in assay [3] were 13.3%, 46.5% and 38.7%, respectively.
For `COc1cc(/C=C(\C#N)C(N)=O)cc(I)c1O`, in that order: 23%, 43.8% and 30.5%.
For `N#C/C(=C\c1ccc([N+](=O)[O-])cc1)C(N)=O`, in that order: “inactive”, 10.5% and “inactive”.
In the case of `N#C/C(=C\c1cc(O)c(O)c([N+](=O)[O-])c1)C(N)=O`, the inhibition in assay [1] amounted to 22.5%; in assay [2] it was 28.2%; in assay [3] it was 24.3%.
For `N#C/C(=C\c1ccc(O)cc1)C(=O)NCC1CCCO1` (centres undefined), in that order: 16.8%, 44.4% and 46.4%.

These data come from ChEMBL document CHEMBL1926521, “Arylcyanoacrylamides as inhibitors of the Dengue and West Nile virus proteases” (Bioorg Med Chem, 2011).
